Measured values taken from ChEMBL document CHEMBL1137561 (J Med Chem, 2007).
pEC50, pKi: −log10 of the molar value.

How the values were obtained:
[1] = system: Human immunodeficiency virus 1; assay: Antiviral activity against HIV1 with reverse transcriptase K103N mutation in MT4 cells assessed as inhibition of viral induced cytopathic effect by MTT method; type: functional, organism-based; conditions: Human immunodeficiency virus 1, MT4
Summary of the method: (§1)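 MT-4 cells infected with the HIV-1 NNRTI-resistant mutant strain. Viable cells scored at day 5 post-infection by the MTT tetrazolium colorimetric method. […] Values are means ± SD from at least two experiments.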

[2] = system: Human immunodeficiency virus 1; assay: Antiviral activity against HIV1 with reverse transcriptase Y181C mutation in MT4 cells assessed as inhibition of viral induced cytopathic effect by MTT method; type: functional, organism-based; conditions: Human immunodeficiency virus 1, MT4; summary of the method: as §1
[3] = system: Human immunodeficiency virus 1; assay: Antiviral activity against HIV1 with reverse transcriptase Y188L mutation in MT4 cells assessed as inhibition of viral induced cytopathic effect by MTT method; type: functional, organism-based; conditions: Human immunodeficiency virus 1, MT4
Summary of the method: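 MT-4 cells infected with the HIV-1 NNRTI-resistant mutant strain. Viable cells scored at day 5 post-infection by the MTT tetrazolium colorimetric method. Values are means ± SD from at least two experiments.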

[4] = Cytotoxicity against MT4 cells after 4 days by MTT method; type: cell-based; conditions: human
Summary of the method: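 Mock-infected (noninfected) MT-4 cells, run in parallel with the antiviral test. Viable cells read by the MTT tetrazolium colorimetric method. […] Means ± SD from at least two experiments. The top concentration was limited where compounds precipitated in the culture medium.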

[5] = system: Human immunodeficiency virus 1; assay: Antiviral activity against HIV1 NL43 in MT4 cells assessed as inhibition of viral induced cytopathic effect after 4 days by MTT method; type: functional, organism-based
[6] = Selectivity index, ratio of CC50 for MT4 cells to EC50 for HIV1 NL43 infected MT4 cells; type: functional
[7] = system: Human immunodeficiency virus 1; assay: Antiviral activity against HIV1 with reverse transcriptase IRLL98 mutation in MT4 cells assessed as inhibition of viral induced cytopathic effect by MTT method; type: functional, organism-based
[8] = molecular target: Human immunodeficiency virus type 1 reverse transcriptase (Human immunodeficiency virus 1, UniProt Q72547); assay: Inhibition of wild type HIV1 3B reverse transcriptase
[9] = molecular target: Human immunodeficiency virus type 1 reverse transcriptase (Human immunodeficiency virus 1, UniProt Q72547, K103N); assay: Inhibition of HIV1 reverse transcriptase K103N mutant
[10] = molecular target: Human immunodeficiency virus type 1 reverse transcriptase (Human immunodeficiency virus 1, UniProt Q72547, L100I); assay: Inhibition of HIV1 reverse transcriptase L100I mutant
[11] = molecular target: Human immunodeficiency virus type 1 reverse transcriptase (Human immunodeficiency virus 1, UniProt Q72547, V106A); assay: Inhibition of HIV1 reverse transcriptase V106A mutant
[12] = molecular target: Human immunodeficiency virus type 1 reverse transcriptase (Human immunodeficiency virus 1, UniProt Q72547, V179D); assay: Inhibition of HIV1 reverse transcriptase V179D mutant
[13] = Inhibition of HIV1 reverse transcriptase Y1811 mutant; parameters: species or system Human immunodeficiency virus 1
Summary of the method: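 Recombinant HIV-1 RT Y181I mutant, purified to >95%, 10 min preincubation with inhibitor. Radioactive nucleotide incorporation into poly(rA)/oligo(dT) 10:1 was followed at varied nucleotide substrate levels, sampling every 2 min for initial velocities. Inhibitor spanned 0.2–5 Ki. Ki came from Lineweaver-Burk and Dixon plots. Means ± SD of at least three experiments.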

[14] = molecular target: Human immunodeficiency virus type 1 reverse transcriptase (Human immunodeficiency virus 1, UniProt Q72547, Y188L); assay: Inhibition of HIV1 reverse transcriptase Y188L mutant
[15] = Resistance index, Ratio of EC50 for drug-resistant HIV1 with RT K103N mutation in MT4 cells to EC50 for HIV1 NL43 in MT4 cells
[16] = Resistance index, Ratio of EC50 for drug-resistant HIV1 with RT Y181C mutation in MT4 cells to EC50 for HIV1 NL43 in MT4 cells
[17] = Resistance index, Ratio of EC50 for drug-resistant HIV1 with RT Y188L mutation in MT4 cells to EC50 for HIV1 NL43 in MT4 cells
[18] = Resistance index, Ratio of EC50 for drug-resistant HIV1 with RT IRLL98 mutation in MT4 cells to EC50 for HIV1 NL43 in MT4 cells
[19] = system: Human immunodeficiency virus 1; assay: Resistance index, ratio of Ki for HIV1 reverse transcriptase Y181I mutant to Ki for wild type HIV1 3B reverse transcriptase
Summary of the method: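 Initial velocities came from radioactive nucleotide incorporation into poly(rA)/oligo(dT) 10:1, sampled every 2 min. Inhibitor spanned 0.2–5 Ki, with Lineweaver-Burk and Dixon plots. Fold-resistance is Ki mutant / Ki wild type.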

[20] = system: Human immunodeficiency virus 1; assay: Antiviral activity against HIV1 NL43 in MT4 cells assessed as inhibition of viral induced cytopathic effect after 5 days by MTT method; conditions: Human immunodeficiency virus 1, NL43, MT4, 120 h
[21] = Human immunodeficiency virus 1, MT4

Structure (SMILES)	pEC50 [1]	pEC50 [2]	pEC50 [3]	CC50 at 96 h [4]	Ratio CC50/EC50 [6]	pKi [8]	pKi [9]	pKi [10]	pKi [11]	pKi [12]	pKi [13]	pKi [14]	Ratio EC50 [15]	Ratio EC50 [16]	Ratio EC50 [17]	Ratio EC50 [18]	pEC50 [7, 21]	Ratio Ki [19]	pEC50 [20]	other results
Cc1c(C(C)c2c(F)cccc2F)nc(N2CCSCC2)[nH]c1=O (stereo not given)	5.91	7.52	6.07	> 71 µM	>23667	7.22	5.00	5.30	7.52	7.70	< 4.70	5.40	413	10	287	20				pEC50 [5]: 8.52; pEC50 ([7]; mt4): 7.22
CCCN(C)c1nc(C(C)c2c(F)cccc2F)c(C)c(=O)[nH]1 (stereo not given)	8.00	9.22	7.52	> 78 µM	>130000	7.52	6.77	6.74	7.70		5.90	5.84	17	1	50	1.7	9.00	42	9.22	
Cc1c(C(C)c2c(F)cccc2F)nc(SC2CCCC2)[nH]c1=O (stereo not given)	6.65	7.01	< 5.52	> 3 µM	>3000	8.30	7.52	6.52	6.30	6.60	6.05	5.85	225	97		120	6.92	180	9.00	
Cc1c(C(C)c2c(F)cccc2F)nc(N(C)C(C)C)[nH]c1=O (stereo not given)	8.22	9.15	7.40	> 81 µM	>162000	7.40	7.10	5.00	7.52		6.07	5.92	12	1.4	80	2	9.00	21	9.30	
O=c1cc(Cc2c(F)cccc2F)nc(N2CCSCC2)[nH]1	< 5.00	< 5.00	< 5.00	> 77 µM	>2200	6.70	5.82	5.00	6.30	5.30	6.40	6.00					< 5.00	2	7.46	
CCc1c(C(C)c2c(F)cccc2F)nc(N(C)C)[nH]c1=O (stereo not given)	6.60	7.00	6.26	> 81 µM	>40500	7.30	5.70	5.40	7.22	7.52	5.30	5.00	125	50	275	440	6.06	100	8.70	
CCCNc1nc(C(C)c2c(F)cccc2F)c(C)c(=O)[nH]1 (stereo not given)	6.43	7.22	< 5.00	35 µM	11667	7.40	6.33	6.51	7.40		5.30	5.51	125	20		30	7.05	125	8.52	
Cc1c(C(C)c2c(F)cccc2F)nc(N(C)C)[nH]c1=O (stereo not given)	7.30	7.85	7.30	> 17 µM	>56667	7.00	6.30	6.00	7.00	5.70	5.40	6.30	167	47	167	17	8.30	40	9.52	
CN(C)c1nc(Cc2c(F)cccc2F)cc(=O)[nH]1	< 5.00	5.44	< 5.00	> 94 µM	>4087	7.10	5.52	5.00	6.30	5.30		4.52		156		87	5.70	37	7.64	
CCC(c1nc(N(C)C)[nH]c(=O)c1C)c1c(F)cccc1F (stereo not given)	5.74	6.54	6.32	> 81 µM	>11571	6.00	< 4.70	< 4.70	< 4.40	< 4.40	< 4.70	< 4.70	261	41	69	169	5.93		8.15	
CCN(C)c1nc(C(C)c2c(F)cccc2F)c(C)c(=O)[nH]1 (stereo not given)	7.70	8.70	7.52	81 µM	270000	7.40	6.30	5.60	7.70	7.70	5.00	5.40	67	7	100	10	8.52	250	9.52	
